Experiment [1] deals with Proteus mirabilis. Kind of experiment: Minimum inhibitory concentration against Proteus mirabilis A18 (inoculum, 10e5 cfu per spot). Format: functional. Summed up:
(§1)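 MIC in µg/mL, determined in Jewell and Permain growth medium with spot inoculation at 10^5 cfu per spot.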

Experiment [2] concerns Escherichia coli. Nature of the experiment: Minimum inhibitory concentration against Escherichia coli A8 (inoculum, 10e5 cfu per spot). Type of experiment: functional. Summed up:
as §1

The test system of experiment [3] is Pseudomonas aeruginosa. Nature of the experiment: Minimum inhibitory concentration against Pseudomonas aeruginosa A21 (inoculum, 10e5 cfu per spot). Format: functional. Summed up: as §1
Experiment [4] deals with Serratia marcescens. Nature of the experiment: Minimum inhibitory concentration against Serratia marcescens A16 (inoculum, 10e5 cfu per spot). Format: functional. Summed up:
as §1

In experiment [5] the test system is Streptococcus pyogenes. Nature of the experiment: Minimum inhibitory concentration against Streptococcus pyogenes (inoculum, 10e5 cfu per spot) A1. Type of experiment: functional. Summed up:
as §1

The subject of experiment [6] is Enterobacter cloacae. Nature of the experiment: Minimum inhibitory concentration against Enterobacter cloacae A13(inoculum, 10e2 cfu per spot).
The test system of experiment [7] is Staphylococcus aureus. Nature of the experiment: Minimum inhibitory concentration against Staphylococcus aureus A6 (inoculum, 10e5 cfu per spot). Type of experiment: functional. Summed up: as §1
The subject of experiment [8] is Staphylococcus aureus. Kind of experiment: Minimum inhibitory concentration against Staphylococcus aureus A5(inoculum, 10e5 cfu per spot). To be noted: in the assay text read “10e2 cfu per spot” for “10e5 cfu per spot”. Format: functional.
Experiment [9] has as its system Enterobacter cloacae. Nature of the experiment: Minimum inhibitory concentration against Enterobacter cloacae A13(inoculum, 10e5 cfu per spot). Format: functional. To be noted: in the assay text read “10e2 cfu per spot” for “10e5 cfu per spot”.
In experiment [10] the test system is Proteus vulgaris. Kind of experiment: Minimum inhibitory concentration against Proteus vulgaris Pv9(inoculum, 10e5 cfu per spot). Parentheses value indicate inoculum, 10e2 cfu per spot.
The test system of experiment [11] is Klebsiella pneumoniae. Kind of experiment: Minimum inhibitory concentration against Klebsiella pneumoniae A24(inoculum, 10e5 cfu per spot). Parentheses value indicate inoculum, 10e2 cfu per spot. Type of experiment: functional. Summed up: (§2)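 MIC in µg/mL in Jewell and Permain growth medium. Each strain was spot-inoculated at 10^5 cfu per spot; the bracketed values come from a 10^2 cfu per spot inoculum.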

Experiment [12] relates to Escherichia coli. Kind of experiment: Minimum inhibitory concentration against Escherichia coli DCO (inoculum, 10e4 cfu per spot). Type of experiment: functional. Summed up: (§3)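 MIC in µg/mL, determined in Jewell and Permain growth medium with spot inoculation at 10^4 cfu per spot. P99 is described as a constitutive type I lactamase producer.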
Experiment [13] relates to Escherichia coli. Nature of the experiment: Minimum inhibitory concentration against Escherichia coli TEM X3 (inoculum, 10e4 cfu per spot)(TEM I type lactamase producer).
Experiment [14] relates to Enterobacter cloacae. Nature of the experiment: Minimum inhibitory concentration against Enterobacter cloacae P99 (inoculum, 10e4 cfu per spot)(type I lactamase producer). Format: functional. Summed up:
as §3

The subject of experiment [15] is Enterobacter cloacae. Nature of the experiment: Minimum inhibitory concentration against Enterobacter cloacae A13(inoculum, 10e5 cfu per spot). Parentheses value indicate inoculum, 10e2 cfu per spot. Type of experiment: functional. Summed up:
as §2

For experiment [16], the system named is Escherichia coli. Kind of experiment: Minimum inhibitory concentration against Escherichia coli A8(inoculum, 10e5 cfu per spot). Parentheses value indicate inoculum, 10e2 cfu per spot. Type of experiment: functional. Summed up:
as §2

Experiment [17] relates to Escherichia coli. Nature of the experiment: Minimum inhibitory concentration against Escherichia coli DC2 (inoculum, 10e4 cfu per spot). Format: functional. Summed up:
as §3

Experiment [18] deals with Klebsiella aerogenes. Kind of experiment: Minimum inhibitory concentration against Klebsiella aerogenes X5L (inoculum, 10e4 cfu per spot). Type of experiment: functional. Summed up:
as §3

In experiment [19] the test system is Staphylococcus aureus. Kind of experiment: Minimum inhibitory concentration against Staphylococcus aureus A6(inoculum, 10e5 cfu per spot). Parentheses value indicate inoculum, 10e2 cfu per spot. Type of experiment: functional. Summed up:
as §2

For experiment [20], the system named is Enterobacter cloacae. Kind of experiment: Minimum inhibitory concentration against Enterobacter cloacae P99 (inoculum, 10e4 cfu per spot). Format: functional. Summed up: as §3
Experiment [21] relates to Staphylococcus aureus. Kind of experiment: Minimum inhibitory concentration against Staphylococcus aureus A4(inoculum, 10e5 cfu per spot). Parentheses value indicate inoculum, 10e2 cfu per spot. Format: functional. Summed up: as §2
In experiment [22] the test system is Serratia marcescens. Kind of experiment: Minimum inhibitory concentration against Serratia marcescens A16(inoculum, 10e5 cfu per spot). Parentheses value indicate inoculum, 10e2 cfu per spot. Type of experiment: functional. Summed up:
as §2

Experiment [23] relates to Escherichia coli. Kind of experiment: Minimum inhibitory concentration against Escherichia coli X4 (inoculum, 10e4 cfu per spot).
The test system of experiment [24] is Pseudomonas aeruginosa. Kind of experiment: Minimum inhibitory concentration against Pseudomonas aeruginosa A21(inoculum, 10e5 cfu per spot). Parentheses value indicate inoculum, 10e2 cfu per spot. Format: functional. Summed up:
as §2

The subject of experiment [25] is Proteus mirabilis. Nature of the experiment: Minimum inhibitory concentration against Proteus mirabilis A18(inoculum, 10e5 cfu per spot). Parentheses value indicate inoculum, 10e2 cfu per spot. Type of experiment: functional. Summed up:
as §2

The test system of experiment [26] is Klebsiella aerogenes. Kind of experiment: Minimum inhibitory concentration against Klebsiella aerogenes X6 (inoculum, 10e4 cfu per spot). Type of experiment: functional. Summed up: as §3
Experiment [27] has as its system Enterobacter cloacae. Kind of experiment: Minimum inhibitory concentration against Enterobacter cloacae A13 (inoculum, 10e5 cfu per spot). Format: functional. Summed up:
as §1

The test system of experiment [28] is Proteus mirabilis. Nature of the experiment: Minimum inhibitory concentration against Proteus mirabilis A18(inoculum, 10e5 cfu per spot). Format: functional. Summed up:
as §1

The test system of experiment [29] is Staphylococcus aureus. Kind of experiment: Minimum inhibitory concentration against Staphylococcus aureus A4 (inoculum, 10e5 cfu per spot). Type of experiment: functional. Summed up: as §1
For experiment [30], the system named is Proteus vulgaris. Nature of the experiment: Minimum inhibitory concentration against Proteus vulgaris Pv9 (inoculum, 10e5 cfu per spot).
Experiment [31] concerns Klebsiella pneumoniae. Kind of experiment: Minimum inhibitory concentration against Klebsiella pneumoniae A24 (inoculum, 10e5 cfu per spot). Type of experiment: functional. Summed up: as §1

Converted amounts (≈) assume the structure as drawn.

Take `CC1=C(C(=O)OC(c2ccccc2)c2ccccc2)N2C(=O)[C@@H](Nc3nc4ccccc4o3)C2SC1` (stereo not given in full): the MIC – broadly, the lowest concentration that inhibits growth of the organism – in [1] was 1000 µg/mL (≈ 2010 µM); in experiment [2], above 1000 µg/mL; in experiment [3] it was above 1000 µg/mL; in experiment [4], above 1000 µg/mL; in experiment [5], 200 µg/mL (≈ 402 µM); in experiment [6] it was 1000 µg/mL (≈ 2010 µM). Also, the MIC in experiment [7] and in experiment [8] was 8 µg/mL (≈ 16.1 µM) each time.

Consider `CC(=O)OCC1=C(C(=O)OC(c2ccccc2)c2ccccc2)N2C(=O)[C@@H](Nc3nc4ccccc4s3)C2SC1` (stereo not given in full), for which the MIC was 200 µg/mL (≈ 350 µM) in experiment [1]; 200 µg/mL (≈ 350 µM) in [2]; 200 µg/mL (≈ 350 µM) in experiment [9]; above 1000 µg/mL in [3]; 1000 µg/mL (≈ 1750 µM) in experiment [4]; 1 µg/mL (≈ 1.75 µM) in [5]. Moreover, the MIC in experiment [7] and in experiment [8] was 0.5 µg/mL (≈ 0.875 µM) in each case.

Consider `CC1=C(C(=O)OC(c2ccccc2)c2ccccc2)N2C(=O)[C@@H](NC3=NC4CC4N3)C2SC1` (stereo not given in full), for which the MIC in experiment [10] is above 256 µg/mL; in experiment [11], 1 µg/mL (≈ 2.17 µM); in experiment [12], 1 µg/mL (≈ 2.17 µM); in experiment [13], 1 µg/mL (≈ 2.17 µM); in experiment [14] it was 2 µg/mL (≈ 4.34 µM); in experiment [15], 4 µg/mL (≈ 8.69 µM). In addition, the MIC is 2 µg/mL (≈ 4.34 µM) in experiment [16]; 0.5 µg/mL (≈ 1.09 µM) in [17]; 2 µg/mL (≈ 4.34 µM) in experiment [18]; above 256 µg/mL in experiment [19]; 1 µg/mL (≈ 2.17 µM) in experiment [20]; above 256 µg/mL in experiment [21]. Moreover, the MIC in experiment [22] is 4 µg/mL (≈ 8.69 µM); in experiment [5] it was 128 µg/mL (≈ 278 µM); in [23], 1 µg/mL (≈ 2.17 µM); in experiment [24], 256 µg/mL (≈ 556 µM); in experiment [25] it was above 256 µg/mL; in [26], 2 µg/mL (≈ 4.34 µM).

With `CC(=O)OCC1=C(C(=O)OC(c2ccccc2)c2ccccc2)N2C(=O)[C@@H](Nc3nc4cc(C)ccc4[nH]3)C2SC1` (stereo not given in full), the MIC was found to be 256 µg/mL (≈ 450 µM) in experiment [27]; 2 µg/mL (≈ 3.52 µM) in [2]; 4 µg/mL (≈ 7.03 µM) in [28]; 1 µg/mL (≈ 1.76 µM) in [12]; 4 µg/mL (≈ 7.03 µM) in experiment [13]; 256 µg/mL (≈ 450 µM) in experiment [14]. For the same compound, the MIC in experiment [29] was 16 µg/mL (≈ 28.1 µM); in experiment [3], above 256 µg/mL; in experiment [17], 0.06 µg/mL (≈ 0.106 µM); in experiment [18] it was 128 µg/mL (≈ 225 µM); in experiment [4], 128 µg/mL (≈ 225 µM); in [20] it was 2 µg/mL (≈ 3.52 µM). For the same compound, the MIC was 1 µg/mL (≈ 1.76 µM) in [5]; 256 µg/mL (≈ 450 µM) in experiment [30]; 1 µg/mL (≈ 1.76 µM) in [23]; 4 µg/mL (≈ 7.03 µM) in [31]; 2 µg/mL (≈ 3.52 µM) in experiment [7]; 4 µg/mL (≈ 7.03 µM) in experiment [26].

As to `CC(=O)OCC1=C(C(=O)OC(c2ccccc2)c2ccccc2)N2C(=O)[C@@H](Nc3nc4ccccc4[nH]3)C2SC1` (stereo not given in full), the MIC in experiment [27] was at least 128 µg/mL; in experiment [2], 2 µg/mL (≈ 3.61 µM); in experiment [28] it was 4 µg/mL (≈ 7.21 µM); in [12], 0.5 µg/mL (≈ 0.902 µM); in experiment [13], 2 µg/mL (≈ 3.61 µM); in experiment [14] it was at least 128 µg/mL. The MIC in experiment [29] was 8 µg/mL (≈ 14.4 µM); in experiment [3], at least 128 µg/mL; in [17], below 0.03 µg/mL; in experiment [18], at least 128 µg/mL; in experiment [4], 64 µg/mL (≈ 115 µM); in [20], 2 µg/mL (≈ 3.61 µM). Also, the MIC came to 2 µg/mL (≈ 3.61 µM) in experiment [5]; 64 µg/mL (≈ 115 µM) in experiment [30]; 0.25 µg/mL (≈ 0.451 µM) in experiment [23]; 1 µg/mL (≈ 1.8 µM) in experiment [31]; 2 µg/mL (≈ 3.61 µM) in experiment [7]; 2 µg/mL (≈ 3.61 µM) in [26].

Source of the values: ChEMBL document CHEMBL1125626, “Synthesis and structure-activity relationship of new cephalosporins with amino heterocycles at C-7. Dependence of the antibacterial spectrum and beta-lactamase stability on the pKa of the C-7 heterocycle” (1991).
